Consider eleven molecules from ChEMBL document CHEMBL1148007, “Synthesis of new S-derivatives of clubbed triazolyl thiazole as anti-Mycobacterium tuberculosis agents” (Bioorg Med Chem, 2007).

In data set [1] the test system is Mycobacterium tuberculosis. The data set can be described thus: Antitubercular activity against Mycobacterium tuberculosis H37Rv by MABA assay. Type of data set: functional. The essentials: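 Actives re-tested at lower concentrations against H37Rv (ATCC 27294) in BACTEC 12B medium by Microplate Alamar Blue Assay. MIC taken as lowest concentration giving […] fluorescence reduction versus controls; rifampin reference.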
On the technique in general: Alamar Blue is a resazurin reagent that responds to reducing activity.

The next data set has as its system Staphylococcus aureus. The data set can be described thus: Antibacterial activity against Staphylococcus aureus at 50 to 100 uM after 24 hrs by well diffusion method. Type of data set: functional. The essentials: (§1)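 Nutrient agar plates with 10 mm wells cut by cork borer; 24-h subcultured bacteria swabbed on. Compounds dissolved in chloroform, 50 to 100 μM added to wells, gentamycin as standard. Incubated 24 h at 24–28 °C; inhibition zone diameter measured and converted to percent inhibition.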
Background: In agar diffusion tests the substance spreads into inoculated agar from a disc or well.

The test system of another data set is Escherichia coli. Put plainly: Antibacterial activity against Escherichia coli at 50 to 100 uM after 24 hrs by well diffusion method. Type of data set: functional. The procedure, abridged: as §1
A further data set deals with Pseudomonas aeruginosa. The data set can be described thus: Antibacterial activity against Pseudomonas aeruginosa at 50 to 100 uM after 24 hrs by well diffusion method. The class given is functional. The procedure, abridged:
as §1

Another data set relates to Salmonella typhi. Put plainly: Antibacterial activity against Salmonella typhi at 50 to 100 uM after 24 hrs by well diffusion method. The class given is functional, Salmonella enterica subsp. enterica serovar Typhi. Also on record: unit not given here. The procedure, abridged:
as §1

Data set [2] can be described thus: Cytotoxicity against Vero-C1008 cells at 6.25 to 50 ug/mL by neutral red uptake assay. Type of data set: cell-based. Conditions: chlorocebus sabaeus. The essentials: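 Vero-C-1008 cells exposed to 6.25 to 50 μg/mL compound; viability read by neutral red uptake.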

Turning to `COC(=O)CSc1nnc(Cc2csc(NC(C)=O)n2)n1NC(=O)c1ccc(Cl)cc1`, the minimum inhibitory concentration (MIC) in data set [1] is < 6.25 µg/mL. The inhibition zone in the data set on Staphylococcus aureus stood at 20 mm; in the data set with Escherichia coli it was 10 mm; in the data set with Pseudomonas aeruginosa it was 16 mm. For the same molecule, the Inhibition in the data set on Salmonella typhi is 10. Also, the Activity entry in data set [2] is “Non-toxic”.

For `O=C(O)CCNc1nc(Cc2nnc(SCC(=O)NNC(=O)c3ccccc3)n2NC(=O)c2cccc([N+](=O)[O-])c2)cs1`, the MIC in data set [1] was < 6.25 µg/mL. For the same molecule, the inhibition zone in the data set with Staphylococcus aureus came out at 12 mm; in the data set with Escherichia coli, 10 mm; in the data set on Pseudomonas aeruginosa it was 10 mm. This molecule registered an Inhibition in the data set on Salmonella typhi of 14. Further, the Activity entry in data set [2] is reported as “Non-toxic”.

Regarding `COC(=O)CSc1nnc(Cc2csc(NCCC(=O)O)n2)n1NC(=O)c1ccc(Cl)cc1`, the minimum inhibitory concentration (MIC) in data set [1] is < 6.25 µg/mL. Further, the inhibition zone in the data set with Staphylococcus aureus stood at 26 mm; in the data set with Escherichia coli, 22 mm; in the data set on Pseudomonas aeruginosa it was 24 mm. In the data set on Salmonella typhi, this molecule registered an Inhibition of 18. Also, the Activity entry in data set [2] is on record as “Non-toxic”.

For the molecule `O=C(CSc1nnc(Cc2csc(NC(=O)CCl)n2)n1NC(=O)c1cccc([N+](=O)[O-])c1)NNC(=O)c1ccccc1`, the minimum inhibitory concentration (MIC) in data set [1] is < 6.25 µg/mL. Also, the inhibition zone in the data set on Staphylococcus aureus is 21 mm; with Escherichia coli, 10 mm; in the data set with Pseudomonas aeruginosa it was 18 mm. Further, the Inhibition in the data set with Salmonella typhi is 18. In addition, the Activity entry in data set [2] is “Non-toxic”.

Regarding `CC(=O)Nc1nc(Cc2nnc(SCSc3nnc(Cc4csc(NC(C)=O)n4)n3NC(=O)c3ccc(Cl)cc3)n2NC(=O)c2ccc(Cl)cc2)cs1`, in data set [1], the minimal inhibitory concentration (MIC) was < 6.25 µg/mL. Besides, the inhibition zone with Staphylococcus aureus was 24 mm; in the data set with Escherichia coli, 24 mm; with Pseudomonas aeruginosa, 21 mm. Also, in the data set with Salmonella typhi, the Inhibition is recorded as 17. Moreover, the Activity entry in data set [2] is “Non-toxic”.

Turning to `CC(=O)NNC(=O)CSc1nnc(Cc2csc(NCCC(=O)O)n2)n1NC(=O)c1ccc(Cl)cc1`, in data set [1], the MIC was < 6.25 µg/mL. Besides, the inhibition zone in the data set with Staphylococcus aureus was found to be 20 mm; with Escherichia coli, 26 mm; in the data set with Pseudomonas aeruginosa, 21 mm. Moreover, the Inhibition in the data set with Salmonella typhi is reported as 18. Moreover, the Activity result in data set [2] was “Non-toxic”.

For `O=C(CCl)Nc1nc(Cc2nnc(SCSc3nnc(Cc4csc(NC(=O)CCl)n4)n3NC(=O)c3cccc([N+](=O)[O-])c3)n2NC(=O)c2cccc([N+](=O)[O-])c2)cs1`, the MIC in data set [1] is < 6.25 µg/mL. The inhibition zone in the data set with Staphylococcus aureus stood at 18 mm; in the data set with Escherichia coli, 27 mm; in the data set with Pseudomonas aeruginosa it was 30 mm. For the same molecule, the Inhibition with Salmonella typhi stood at 24. The Activity entry in data set [2] is on record as “Non-toxic”.

Take `COC(=O)CSc1nnc(Cc2csc(NC(=O)CCl)n2)n1NC(=O)c1cccc([N+](=O)[O-])c1`: in data set [1], the MIC is < 6.25 µg/mL. The inhibition zone in the data set on Staphylococcus aureus worked out at 26 mm; in the data set with Escherichia coli, 20 mm; in the data set on Pseudomonas aeruginosa, 24 mm. In the data set with Salmonella typhi, this molecule returned an Inhibition of 20. Moreover, the Activity result in data set [2] was “Non-toxic”.

With `CC(=O)Nc1nc(Cc2nnc(SCC(=O)NNC(=O)CCl)n2NC(=O)c2ccc(Cl)cc2)cs1`, the MIC in data set [1] is < 6.25 µg/mL. The inhibition zone in the data set with Staphylococcus aureus worked out at 25 mm; with Escherichia coli, 18 mm; in the data set with Pseudomonas aeruginosa, 20 mm. Besides, the Inhibition in the data set with Salmonella typhi turned out to be 20. In addition, in data set [2], the Activity entry is “Non-toxic”.

`Nn1c(S)nnc1CSc1nnc(Cc2csc(NC(=O)c3ccccc3)n2)n1NC(=O)c1cccc([N+](=O)[O-])c1`: the minimum inhibitory concentration (MIC) in data set [1] is < 6.25 µg/mL. Further, the inhibition zone is 24 mm in the data set on Staphylococcus aureus, 20 mm with Escherichia coli and 27 mm in the data set on Pseudomonas aeruginosa. This molecule also had an Inhibition with Salmonella typhi of 19. Besides, the Activity result in data set [2] is reported as “Non-toxic”.

For `CC(=O)NNC(=O)CSc1nnc(Cc2csc(NC(=O)CCl)n2)n1NC(=O)c1cccc([N+](=O)[O-])c1`, the MIC in data set [1] is < 6.25 µg/mL. For the same molecule, the inhibition zone in the data set with Staphylococcus aureus was 27 mm; in the data set with Escherichia coli, 18 mm; with Pseudomonas aeruginosa it was 24 mm. For the same molecule, the Inhibition in the data set with Salmonella typhi came to 24. The Activity result in data set [2] was “Non-toxic”.

As a reminder, the MIC is the least concentration at which growth counts as inhibited.
